Reference: ChEMBL document CHEMBL3580550, “Antibacterial Polyketide Heterodimers from Pyrenacantha kaurabassana Tubers” (2015)
In brackets after ≈: the same amount, converted by molar mass.

Assays:
Assay type in all cases: functional
Staphylococcus aureus [1] = test: Antibacterial activity against Staphylococcus aureus ATCC 29213 assessed as inhibition of visible bacterial growth incubated for 24 hrs at 37 degC by broth microdilution method; conditions: ATCC 29213, 24 h
How it was run: (§1)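 MICs were determined by broth microdilution against S. aureus strains maintained on Mueller Hinton agar (24 h, 37 °C). Final compound concentrations ranged from 0.39 to 100 μg/mL. Inoculum was 10^5 CFU/mL final per well, incubated 24 h at 37 °C. MIC was the lowest concentration preventing visible growth. Wells were run in triplicate and the experiment was repeated three times.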

Staphylococcus aureus [2] = test: Antibacterial activity against Staphylococcus aureus isolated from tibial osteomyelitis patient assessed as inhibition of visible bacterial growth incubated for 24 hrs at 37 degC by broth microdilution method; how it was run: as §1
Staphylococcus aureus [3] = test: Antibacterial activity against Staphylococcus aureus isolated from tibial leg ulcer patient assessed as inhibition of visible bacterial growth incubated for 24 hrs at 37 degC by broth microdilution method; how it was run: as §1
Helicobacter pylori [4] = test: Bactericidal activity against Helicobacter pylori J99 assessed as reduction in viable colony-forming units pre-incubated for 2 hrs followed by incubation at 37 degC under microaerophilic conditions for 72 hrs
How it was run: (§2)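 H. pylori J99 came from 24 h cultures on Skirrow's medium (microaerobic, 37 °C) and was resuspended in brain heart infusion. Compound at 100 μg/mL final was mixed with 10^6 CFU/mL bacteria and held 2 h at 37 °C. Controls were BHI alone and amoxicillin at 10 μg/mL. Samples were serially 10-fold diluted in warm PBS and plated in triplicate on Skirrow's (72 h, 37 °C, microaerophilic). Kill was log10 CFU/mL (0 h) minus log10 CFU/mL (2 h).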

Helicobacter pylori [5] = test: Bactericidal activity against Helicobacter pylori J99 assessed as compound concentration causing reduction in viable colony-forming units pre-incubated for 2 hrs followed by incubation at 37 degC under microaerophilic conditions for 72 hrs; how it was run: as §2
Helicobacter pylori [6] = test: Bactericidal activity against Helicobacter pylori J99 assessed as reduction in viable colony-forming units pre-incubated for 2 hrs followed by incubation at 37 degC under microaerophilic conditions for 72 hrs relative to initial inoculum; how it was run: as §2

MIC (Staphylococcus aureus [1]) [µM]	MIC (Staphylococcus aureus [2]) [µM]	Compound	MIC (Staphylococcus aureus [3]) [µM]	log10CFU/ml (Helicobacter pylori [4])	Activity (Helicobacter pylori [5]) [µM]	Activity (Helicobacter pylori [6]) [%]
89.9 (≈ 50 µg/mL)	89.9 (≈ 50 µg/mL)	COc1cc(O)c2c(O)c3c(c(-c4c(OC)cc5c(c4O)C(=O)c4c(O)cc(C)cc4C5=O)c2c1)CC(C)OC3=O (stereo unspecified)	89.9 (≈ 50 µg/mL)	0.42	179.8	–
10.7 (≈ 6.28 µg/mL)	10.7 (≈ 6.28 µg/mL)	COc1cc(O)c2c(O)c3c(c(-c4c(OC)cc5c(c4O)C(=O)c4c(O)cc(C)c(OC)c4C5=O)c2c1)CC(C)OC3=O (stereo unspecified)	2.7 (≈ 1.58 µg/mL)	6	170.6	>99.9
–	–	CC1(C)S[C@@H]2[C@H](NC(=O)[C@H](N)c3ccc(O)cc3)C(=O)N2[C@H]1C(=O)O [AMOXICILLIN]	–	0.51	274	–
8.3 (≈ 4.02 µg/mL)	8.3 (≈ 4.02 µg/mL)	NC[C@H]1O[C@H](O[C@H]2[C@H](O)[C@@H](O[C@H]3O[C@H](CO)[C@@H](O)[C@H](N)[C@H]3O)[C@H](N)C[C@@H]2N)[C@H](O)[C@@H](O)[C@@H]1O [KANAMYCIN]	8.3 (≈ 4.02 µg/mL)	–	–	–
